Experimental data as given in ChEMBL document CHEMBL1154512, “PA-824 kills nonreplicating Mycobacterium tuberculosis by intracellular NO release” (2008).
Activity calls are given as the source filed them. The rule behind the calls is not given here.

Assays:
[1] = test system: Mycobacterium tuberculosis; assay: Induction of nitrous acid production in NRP2 phase Mycobacterium bovis BCG assessed as ratio of Vmax to Km under hypoxic non replicating condition; type: functional, variant bovis BCG
How it was run: (§1)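 NO release measured inside BCG cells preloaded with the NO-specific fluorescent probe DAF-FM diacetate and then treated with compound. Fluorescence (RFU) followed over time. Rate expressed as apparent Vmax/Km, i.e. RFU per hour divided by an intracellularly measured Km (RFU hr–1 μM–1).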

[2] = test system: Mycobacterium tuberculosis; assay: Induction of nitrous acid production in NRP2 phase Mycobacterium bovis BCG at 1.85 uM to 100 uM after 2 days under hypoxic non replicating condition in presence of DAF-FM diacetate; type: functional, organism-based; conditions: variant bovis BCG
[3] = test system: Mycobacterium tuberculosis; assay: Induction of nitrous acid production in NRP2 phase Mycobacterium bovis BCG under aerobic condition in presence of DAF-FM diacetate; type: functional, organism-based; conditions: variant bovis BCG; how it was run: as §1
[4] = test system: Mycobacterium tuberculosis; assay: Induction of nitrous acid production in NRP2 phase Mycobacterium bovis BCG at 20 uM by fluorescence quenching measurement in presence of C-PTIO; type: functional, organism-based; conditions: variant bovis BCG
How it was run: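 BCG cells preloaded with DAF-FM diacetate were treated with 20 μM nitroimidazole in the presence of increasing concentrations of the NO scavenger C-PTIO. NO read as fluorescence. Three independent replicates, error as SD.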

SMILES: CCCCc1ccc(CN[C@@H]2COc3nc([N+](=O)[O-])cn3C2)cc1
- Ratio [1]: 4.7

SMILES: O=[N+]([O-])c1cn2c(n1)NC[C@@H](OCc1ccc(OC(F)(F)F)cc1)C2
- Ratio [1]: 4.8

SMILES: O=[N+]([O-])c1cn2c(n1)OC[C@@H](NCCc1ccc(OC(F)(F)F)cc1)C2
- Ratio [1]: 28.7

SMILES: O=[N+]([O-])c1cn2c(n1)OC[C@@H](NCCCc1ccc(OC(F)(F)F)cc1)C2
- Ratio [1]: 60.1

SMILES: O=[N+]([O-])c1cn2c(n1)OC[C@@H](OCc1ccc(OC(F)(F)F)cc1)C2 [PRETOMANID]
- Activity [2]: Active
- Activity [3]: Active
- Ratio [1]: 12.5
- Activity [4]: inactive

SMILES: O=[N+]([O-])c1cn2c(n1)OC[C@@H](NCCCCc1ccc(OC(F)(F)F)cc1)C2
- Ratio [1]: 71.6

SMILES: O=[N+]([O-])c1cn2c(n1)OC[C@@H](NCc1ccc(OC(F)(F)F)cc1)C2
- Ratio [1]: 10.1

SMILES: O=[N+]([O-])c1cn2c(n1)OC[C@@H](NCc1ccc(OCc3ccc(OC(F)(F)F)cc3)cc1)C2
- Ratio [1]: 76.9
